Source: ChEMBL document CHEMBL1125228, “A 3-D model for 5-HT1A-receptor agonists based on stereoselective methyl-substituted and conformationally restricted analogues of 8-hydroxy-2-(dipropylamino)tetralin” (J Med Chem, 1991)
“And” between values parts separate entries of the source, which are not always exact repeats. Equal values may be shown once.

Assays:
Rattus norvegicus [1] = assay: In vivo accumulation of DOPA in striatum of rat brain at a dose of 0.32 umol/kg.; type: functional
Method in brief: (§1)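 Rats, reserpine-pretreated (5 mg/kg, i.e. 9 μmol/kg sc, 6 h before) or nonpretreated, given test hydrochloride sc in the neck (injection volume 5 mL/kg). Decarboxylase inhibitor NSD 1015 (100 mg/kg ip or 60 mg/kg sc) given 30 min later; decapitation after another 30 min. Brain dissected on ice into striatum, limbic system, hemispheres, brain stem. Homogenized in 0.1 M perchloric acid with α-methyl-DOPA internal standard; DOPA measured by ion-pair reversed-phase HPLC with electrochemical detection.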

Rattus norvegicus [2] = assay: In vivo accumulation of 5-HTP in striatum of rat brain at a dose of 0.1 umol/kg.; type: functional
Method in brief: (§2)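 Hydrochlorides given sc in the neck (5 mL/kg) to rats, either untreated or reserpine-pretreated (5 mg/kg sc, 6 h before). Decarboxylase inhibitor NSD 1015 (100 mg/kg ip or 60 mg/kg sc) given 30 min later; rats decapitated after another 30 min. Striatum, limbic system, hemispheres and brain stem dissected on ice and homogenized in 0.1 M perchloric acid with α-methyl-DOPA internal standard. DOPA, DA, 5-HTP and 5-HT measured by ion-pair reversed-phase HPLC with electrochemical detection.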

Rattus norvegicus [3] = assay: In vivo accumulation of 5-HT in limbic of rat brain at a dose of 1 umol/kg.; type: functional; method in brief: as §2
Rattus norvegicus [4] = assay: In vivo accumulation of 5-HT in limbic of rat brain at a dose of 0.1 umol/kg.; type: functional, Limbic system; method in brief: as §2
Rattus norvegicus [5] = assay: In vivo accumulation of DOPA in brain stem of rat brain at a dose of 0.1 umol/kg.; type: functional; method in brief: as §2
Rattus norvegicus [6] = assay: In vivo accumulation of 5-HTP in limbic of rat brain at a dose of 1 umol/kg.; type: functional; method in brief: as §2
Rattus norvegicus [7] = assay: In vivo accumulation of 5-HT in limbic of rat brain at a dose of 0.32 umol/kg.; type: functional; method in brief: as §2
Rattus norvegicus [8] = assay: In vivo accumulation of DOPA in striatum of rat brain at a dose of 1 umol/kg.; type: functional; method in brief: as §1
Rattus norvegicus [9] = assay: In vivo accumulation of DOPA in limbic of rat brain at a dose of 1 umol/kg.; type: functional; method in brief: as §1
Rattus norvegicus [10] = assay: In vivo accumulation of DA in striatum of rat brain at a dose of 0.1 umol/kg.; type: functional; method in brief: as §2
Rattus norvegicus [11] = assay: In vivo accumulation of 5-HTP in hemisphere of rat brain at a dose of 1 umol/kg.; type: functional; method in brief: as §2
Rattus norvegicus [12] = assay: In vivo accumulation of DOPA in limbic of rat brain at a dose of 0.1 umol/kg.; type: functional; method in brief: as §1
Rattus norvegicus [13] = assay: In vivo accumulation of 5-HTP in brain stem of rat brain at a dose of 1 umol/kg.; type: functional; method in brief: as §2
Rattus norvegicus [14] = assay: In vivo accumulation of DOPA in brain stem of rat brain at a dose of 0.32 umol/kg.; type: functional; method in brief: as §2
Rattus norvegicus [15] = assay: In vivo accumulation of 5-HTP in striatum of rat brain at a dose of 0.32 umol/kg.; type: functional; method in brief: as §2
Rattus norvegicus [16] = assay: In vivo accumulation of 5-HTP in hemisphere of rat brain at a dose of 0.1 umol/kg.; type: functional; method in brief: as §2
Rattus norvegicus [17] = assay: In vivo accumulation of 5-HTP in hemisphere of rat brain at a dose of 0.32 umol/kg.; type: functional; method in brief: as §2
Rattus norvegicus [18] = assay: In vivo accumulation of 5-HTP in brain stem of rat brain at a dose of 0.32 umol/kg.; type: functional; method in brief: as §2
Rattus norvegicus [19] = assay: In vivo accumulation of DOPA in striatum of rat brain at a dose of 0.1 umol/kg.; type: functional; method in brief: as §1
Rattus norvegicus [20] = assay: In vivo accumulation of DOPA in hemisphere of rat brain at a dose of 0.32 umol/kg.; type: functional; method in brief: as §1
Rattus norvegicus [21] = assay: In vivo accumulation of DOPA in hemisphere of rat brain at a dose of 0.1 umol/kg.; type: functional; method in brief: as §1
Rattus norvegicus [22] = assay: In vivo accumulation of 5-HT in striatum of rat brain at a dose of 0.32 umol/kg.; type: functional; method in brief: as §2
Rattus norvegicus [23] = assay: In vivo accumulation of 5-HTP in brain stem of rat brain at a dose of 0.1 umol/kg.; type: functional; method in brief: as §2
Rattus norvegicus [24] = assay: In vivo accumulation of DA in striatum of rat brain at a dose of 0.32 umol/kg.; type: functional; method in brief: as §2
Rattus norvegicus [25] = assay: In vivo accumulation of DA in striatum of rat brain at a dose of 1 umol/kg.; type: functional; method in brief: as §2
Rattus norvegicus [26] = assay: In vivo accumulation of 5-HTP in limbic of rat brain at a dose of 0.32 umol/kg.; type: functional; method in brief: as §2
Rattus norvegicus [27] = assay: In vivo accumulation of DOPA in brain stem of rat brain at a dose of 1 umol/kg.; type: functional; method in brief: as §2
Rattus norvegicus [28] = assay: In vivo accumulation of 5-HTP in striatum of rat brain at a dose of 1 umol/kg.; type: functional; method in brief: as §2
Rattus norvegicus [29] = assay: In vivo accumulation of 5-HTP in limbic of rat brain at a dose of 0.1 umol/kg.; type: functional; method in brief: as §2
Rattus norvegicus [30] = assay: In vivo accumulation of DOPA in limbic of rat brain at a dose of 0.32 umol/kg.; type: functional; method in brief: as §1
Rattus norvegicus [31] = assay: In vivo accumulation of 5-HT in striatum of rat brain at a dose of 0.1 umol/kg.; type: functional; method in brief: as §2
Rattus norvegicus [32] = assay: In vivo accumulation of 5-HT in striatum of rat brain at a dose of 1 umol/kg.; type: functional; method in brief: as §2
Rattus norvegicus [33] = assay: In vivo accumulation of 5-HTP in limbic of rat brain at a dose of 53 umol/kg.; type: functional; method in brief: as §2
Rattus norvegicus [34] = assay: In vivo accumulation of 5-HTP in brain stem of rat brain at a dose of 53 umol/kg.; type: functional; method in brief: as §2
Rattus norvegicus [35] = assay: In vivo accumulation of 5-HTP in hemisphere of rat brain at a dose of 53 umol/kg.; type: functional; method in brief: as §2
Rattus norvegicus [36] = assay: In vivo accumulation of DA in striatum of rat brain at a dose of 53 umol/kg.; type: functional; method in brief: as §2
Rattus norvegicus [37] = assay: In vivo accumulation of DOPA in brain stem of rat brain at a dose of 53 umol/kg.; type: functional; method in brief: as §2
Rattus norvegicus [38] = assay: In vivo accumulation of 5-HTP in striatum of rat brain at a dose of 53 umol/kg.; type: functional; method in brief: as §2
Rattus norvegicus [39] = assay: In vivo accumulation of 5-HT in striatum of rat brain at a dose of 53 umol/kg.; type: functional; method in brief: as §2
Rattus norvegicus [40] = assay: In vivo accumulation of DOPA in striatum of rat brain at a dose of 53 umol/kg.; type: functional; method in brief: as §1
Rattus norvegicus [41] = assay: In vivo accumulation of 5-HT in limbic of rat brain at a dose of 53 umol/kg.; type: functional; method in brief: as §2

SMILES: CCCN1CCC[C@H]2c3c(O)cccc3CC[C@@H]21
- Control (Rattus norvegicus [1]): 113.6%
- Control (Rattus norvegicus [2]): 55.3%
- Control (Rattus norvegicus [3]): 170.1%
- Control (Rattus norvegicus [4]): 126.7%
- Control (Rattus norvegicus [5]): 93.2%
- Control (Rattus norvegicus [6]): 52.3%
- Control (Rattus norvegicus [7]): 138.1%
- Control (Rattus norvegicus [8]): 117.6%
- Control (Rattus norvegicus [9]): 107.3% and 111%
- Control (Rattus norvegicus [10]): 123.1%
- Control (Rattus norvegicus [11]): 43%
- Control (Rattus norvegicus [12]): 95.9% and 124.5%
- Control (Rattus norvegicus [13]): 61.1%
- Control (Rattus norvegicus [14]): 110.1%
- Control (Rattus norvegicus [15]): 51.5%
- Control (Rattus norvegicus [16]): 74.7%
- Control (Rattus norvegicus [17]): 60.8%
- Control (Rattus norvegicus [18]): 70.7%
- Control (Rattus norvegicus [19]): 109.3%
- Control (Rattus norvegicus [20]): 114%
- Control (Rattus norvegicus [21]): 97%
- Control (Rattus norvegicus [22]): 81.6%
- Control (Rattus norvegicus [23]): 90.8%
- Control (Rattus norvegicus [24]): 108.2%
- Control (Rattus norvegicus [25]): 115.8%
- Control (Rattus norvegicus [26]): 69.7%
- Control (Rattus norvegicus [27]): 133.3%
- Control (Rattus norvegicus [28]): 44.7%
- Control (Rattus norvegicus [29]): 85.1%
- Control (Rattus norvegicus [30]): 115.9% and 107.8%
- Control (Rattus norvegicus [31]): 98.1%
- Control (Rattus norvegicus [32]): 134.9%

SMILES: CCCN1CCC[C@@H]2Cc3cccc(O)c3C[C@H]21
- Control (Rattus norvegicus [33]): 88%
- Control (Rattus norvegicus [34]): 91.9%
- Control (Rattus norvegicus [35]): 92.2%
- Control (Rattus norvegicus [36]): 114.5%
- Control (Rattus norvegicus [37]): 125.1%
- Control (Rattus norvegicus [38]): 85%
- Control (Rattus norvegicus [39]): 132%
- Control (Rattus norvegicus [40]): 66.1%
- Control (Rattus norvegicus [41]): 114.3%
